In ChEMBL document CHEMBL4393654, “Discovery and Early Clinical Development of an Inhibitor of 5-Lipoxygenase Activating Protein (AZD5718) for Treatment of Coronary Artery Disease” (J Med Chem, 2019):
≈ marks a conversion by molar mass, not a printed value. Calls of active or inactive are those of the source. The calls are words filed in the database; no cut-off is given here.

What was measured:
[1] = Mutagenicity in Salmonella typhimurium TA100 in presence of rat S9 fraction by Ames test; assay type: toxicity, subcellular; details: salmonella enterica subsp. enterica serovar typhimurium
How it was run: (§1)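 Ames bacterial mutagenicity test in S. typhimurium TA98 and TA100. Run with and without metabolic activation by rat S9 fraction.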

[2] = Mutagenicity in Salmonella typhimurium TA100 in absence of rat S9 fraction by Ames test; assay type: toxicity; details: salmonella enterica subsp. enterica serovar typhimurium; how it was run: as §1
[3] = Intrinsic clearance in rat hepatocytes assessed per million cells at 1 uM measured after 2 to 60 mins by LC-MS/MS analysis; assay type: ADME, cell-based, Hepatocyte; details: read-out: CLH
How it was run: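 Rat hepatocyte incubation of the compound; intrinsic clearance measured after incubation.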

[4] = target: T1, Arachidonate 5-lipoxygenase-activating protein (Homo sapiens, UniProt P20292); test: Inhibition of [3H]MK0591 binding to human FLAP expressed in […] cell membranes measured after 60 to 80 mins by microbeta scintillation counting method
T1 sequence (P20292 whole entry): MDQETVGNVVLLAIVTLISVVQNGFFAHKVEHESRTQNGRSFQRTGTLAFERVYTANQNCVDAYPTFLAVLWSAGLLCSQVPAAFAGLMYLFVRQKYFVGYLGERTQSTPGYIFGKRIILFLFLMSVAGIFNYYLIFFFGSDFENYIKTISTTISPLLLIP

[5] = Passive apparent permeability across apical to basolateral side in human Caco2 cells at pH 6.5; assay type: ADME, cell-based; details: Caco-2, pH 6.5
How it was run: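 Passive permeability across Caco-2 monolayers, measured in the A to B direction at pH 6.5.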

[6] = target: T2, Arachidonate 5-lipoxygenase-activating protein (Homo sapiens) (UniProt P20292); test: Inhibition of FLAP in human whole blood assessed as reduction in calcium ionophore-stimulated LTB4 production preincubated for 4 hrs followed by calcium ionophore stimulation and measured after 20 mins by EIA; assay type: tissue-based
T2 sequence (whole entry): T1 sequence (P20292 whole entry)
How it was run: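 Fresh human whole blood was incubated with compound for 4 h, then stimulated with calcium ionophore, and LTB4 production was measured as the 5-LO pathway read-out. IC50 was also converted to a free value: IC50 × (Fu/100), where Fu = 100 − human plasma protein binding (%).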

[7] = Mutagenicity in Salmonella typhimurium TA98 in absence of rat S9 fraction by Ames test; assay type: toxicity; details: salmonella enterica subsp. enterica serovar typhimurium; how it was run: as §1
[8] = Octanol-phosphate buffer partition co-efficient, log D of the compound at pH 7.4 after 2 hrs by LC-MS/MS-based shake flask method; assay type: physicochemical
How it was run: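 Distribution between octanol and water at pH 7.4.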

[9] = Mutagenicity in Salmonella typhimurium TA98 in presence of rat S9 fraction by Ames test; assay type: toxicity, subcellular; details: salmonella enterica subsp. enterica serovar typhimurium; how it was run: as §1
[10] = Intrinsic clearance in human hepatocytes assessed per million cells at 1 uM measured after 2 to 60 mins by LC-MS/MS analysis; assay type: ADME, cell-based, Hepatocyte; details: read-out: CLH
[11] = Aqueous solubility of the compound in pH 7.4 phosphate buffer measured after 24 hrs by LC-MS/MS-based shake flask method; assay type: physicochemical
[12] = system: THP-1; test: Cytotoxicity against human THP1 cells assessed as reduction in cell viability measured after 48 hrs by resazurin assay; assay type: cell-based; details: THP-1, 48 h
[13] = system: HepG2; test: Cytotoxicity against human HepG2 cells assessed as reduction in ATP depletion in presence of glucose/galactose; assay type: cell-based
[14] = target: Prostaglandin G/H synthase 1 (Homo sapiens) (UniProt P23219); test: Activity at COX1 in human whole blood assessed as effect on […] production by EIA; assay type: tissue-based
[15] = target: T3, Prostaglandin G/H synthase 2 (Homo sapiens) (UniProt P35354); test: Activity at COX2 in human whole blood assessed as effect on LPS-induced PGE2 production preincubated for 15 mins followed by LPS-stimulation and measured after overnight incubation by EIA; assay type: tissue-based
T3 sequence (whole entry): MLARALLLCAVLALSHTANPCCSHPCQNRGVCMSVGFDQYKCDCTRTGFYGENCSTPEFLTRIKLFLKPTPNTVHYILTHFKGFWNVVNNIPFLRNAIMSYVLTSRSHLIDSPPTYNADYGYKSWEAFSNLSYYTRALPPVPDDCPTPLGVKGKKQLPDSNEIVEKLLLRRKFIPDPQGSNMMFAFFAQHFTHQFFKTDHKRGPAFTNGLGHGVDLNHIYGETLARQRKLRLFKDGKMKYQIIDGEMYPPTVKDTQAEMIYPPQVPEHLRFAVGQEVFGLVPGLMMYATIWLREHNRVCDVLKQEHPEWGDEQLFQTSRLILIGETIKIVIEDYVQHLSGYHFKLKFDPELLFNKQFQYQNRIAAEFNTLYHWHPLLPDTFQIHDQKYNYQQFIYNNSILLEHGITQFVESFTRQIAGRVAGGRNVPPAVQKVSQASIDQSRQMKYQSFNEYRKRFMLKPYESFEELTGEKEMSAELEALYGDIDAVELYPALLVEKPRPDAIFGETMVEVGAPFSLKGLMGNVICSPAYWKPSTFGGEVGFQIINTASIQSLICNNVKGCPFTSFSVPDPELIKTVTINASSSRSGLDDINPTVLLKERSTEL

[16] = system: Canis familiaris; test: Ex vivo reversible inhibition of FLAP in Beagle dog assessed as reduction in ionophore-stimulated LTB4 production at 0.18 mg/kg, po on day1 and 0.09 mg/kg, po on day 3 measured after 48 hrs; assay type: functional, organism-based; details: Canis lupus familiaris
How it was run: (§2)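 Two beagle dogs were given two oral doses 48 h apart: 0.18 mg/kg on day 1 and 0.09 mg/kg on day 3. LTB4 production in calcium ionophore-stimulated blood was followed ex vivo after each dose, including 48 h after the second dose, and compared with baseline.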

[17] = system: Canis familiaris; test: Ex vivo inhibition of FLAP in po dosed Beagle dog assessed as reduction in ionophore-stimulated LTB4 production; assay type: functional, Canis lupus familiaris
[18] = system: Canis familiaris; test: Ex vivo inhibition of FLAP in po dosed Beagle dog assessed as reduction in ionophore-stimulated LTB4 production administered daily for 3 consecutive days measured during compound dosing by LC-MS/MS analysis; assay type: functional, organism-based; details: Canis lupus familiaris
How it was run: (§3)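 Beagle dogs were given oral doses once daily for 3 consecutive days at 0.02, 0.09 or 0.2 mg/kg (n=3 per dose). Blood was stimulated ex vivo with calcium ionophore, and LTB4 production was measured during dosing and up to 24 h after the last dose. Results were baseline-corrected, plotted with plasma concentration and reported as medians.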

[19] = system: Homo sapiens; test: Suppression of calcium ionophore-stimulated LTB4 production in human assessed as Cmin required to show >80% reduction in plasma LTB4 levels at 60 to 1200 mg, po administered as single dose measured after 24 hrs; assay type: functional
[20] = system: Canis familiaris; test: Ex vivo inhibition of FLAP in Beagle dog assessed as reduction in LTE4 level in urine at 0.02 mg/kg, po administered daily for 3 consecutive days measured 24 hrs post-last dose by colorimetric method relative to control; assay type: functional; details: Canis lupus familiaris
How it was run: (§4)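 Urinary LTE4 was measured at baseline and over the final 24 h of dosing in beagle dogs given oral doses once daily for 3 consecutive days (0.02, 0.09 or 0.2 mg/kg, n=3 per dose). Dogs with baseline uLTE4 below the LOQ were excluded. Inhibition was expressed relative to each dog's own baseline.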

[21] = system: Canis familiaris; test: Ex vivo inhibition of FLAP in Beagle dog assessed as reduction in ionophore-stimulated LTB4 production at 0.9 mg/kg, po measured within 2.5 hrs relative to control; assay type: functional, Canis lupus familiaris
How it was run: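 Two beagle dogs were given a single oral dose of 0.9 mg/kg. LTB4 production in calcium ionophore-stimulated blood was followed ex vivo over time and compared with pre-dose baseline.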

[22] = organism: Canis lupus familiaris; test: Inhibition of FLAP in dog whole blood assessed as reduction in calcium ionophore-stimulated LTB4 production; assay type: tissue-based
[23] = system: Canis familiaris; test: Ex vivo inhibition of FLAP in Beagle dog assessed as reduction in ionophore-stimulated LTB4 production at 0.18 mg/kg, po on day1 and 0.09 mg/kg, po on day 3 measured after 4 to 9 hrs relative to control; assay type: functional, Canis lupus familiaris; how it was run: as §2
[24] = system: Homo sapiens; test: Suppression of urine LTE4 level in po dosed human administered daily for 10 days; assay type: functional, organism-based
How it was run: (§5)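 Endogenous urinary LTE4 measured relative to baseline in healthy volunteers. Subjects received an oral suspension as single doses of 25–1200 mg, or 60–600 mg once daily for 10 days.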

[25] = system: Homo sapiens; test: Suppression of urine LTE4 level in po dosed human administered as single dose; assay type: functional, organism-based; how it was run: as §5
[26] = system: Homo sapiens; test: Suppression of calcium ionophore-stimulated LTB4 production in po dosed human blood administered daily for 10 days; assay type: functional, organism-based
How it was run: (§6)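 Fresh blood drawn from healthy volunteers dosed with an oral suspension. Single doses were 25–1200 mg (SAD). Multiple dosing was 60, 180, 300 or 600 mg once daily for 10 days (MAD). LTB4 was measured after ex vivo calcium ionophore stimulation, relative to baseline.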

[27] = system: Homo sapiens; test: Suppression of calcium ionophore-stimulated LTB4 production in po dosed human blood administered as single dose; assay type: functional, organism-based; how it was run: as §6
[28] = system: Canis familiaris; test: Ex vivo inhibition of FLAP in Beagle dog assessed as reduction in LTE4 level in urine at 0.09 to 0.2 mg/kg, po administered daily for 3 consecutive days measured 24 hrs post-last dose by colorimetric method; assay type: functional, Canis lupus familiaris; how it was run: as §4
[29] = system: Canis familiaris; test: Ex vivo inhibition of FLAP in Beagle dog assessed as reduction in ionophore-stimulated LTB4 production at 0.02 to 0.2 mg/kg, po administered daily for 3 consecutive days measured 24 hrs post-last dose by LC-MS/MS analysis; assay type: functional, organism-based; details: Canis lupus familiaris; how it was run: as §3

Prostaglandin G/H synthase 1 (Homo sapiens), sequence (P23219 whole entry): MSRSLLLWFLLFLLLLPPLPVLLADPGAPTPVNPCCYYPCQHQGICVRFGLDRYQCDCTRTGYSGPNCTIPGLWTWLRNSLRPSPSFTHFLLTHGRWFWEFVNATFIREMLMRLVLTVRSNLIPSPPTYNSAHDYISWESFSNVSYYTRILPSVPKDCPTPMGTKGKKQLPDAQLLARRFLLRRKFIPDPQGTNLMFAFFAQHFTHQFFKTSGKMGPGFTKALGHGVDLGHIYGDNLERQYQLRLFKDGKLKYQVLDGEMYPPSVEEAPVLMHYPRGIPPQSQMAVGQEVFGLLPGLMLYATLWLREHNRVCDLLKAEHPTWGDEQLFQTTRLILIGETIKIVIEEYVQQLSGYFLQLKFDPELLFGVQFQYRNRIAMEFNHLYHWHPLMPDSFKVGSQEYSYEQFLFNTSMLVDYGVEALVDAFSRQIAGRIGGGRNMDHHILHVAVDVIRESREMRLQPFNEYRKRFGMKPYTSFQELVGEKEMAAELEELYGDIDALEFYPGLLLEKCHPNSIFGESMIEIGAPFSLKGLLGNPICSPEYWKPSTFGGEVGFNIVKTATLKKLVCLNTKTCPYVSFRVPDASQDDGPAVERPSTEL

hepatocyte CLint at 1 µM [3]	IC50 [4]	Papp A→B [5]	fIC50 [6]	logD at 2 h [8]	hepatocyte CLint at 1 µM [10]	solubility thermodynamic at 24 h [11]	Structure (SMILES)	Activity [1]	Activity [2]	Activity [7]	Activity [9]	other results
12.8 µL/min/1e6 cells	59 nM	20.5 ×10⁻⁶ cm/s	7.4 nM	3.1	4 µL/min/1e6 cells	225 µM (≈ 91.2 µg/mL)	Cc1cc(-c2ccc(C(=O)[C@@H]3CCCC[C@H]3C(=O)Nc3cn(C)nc3C)cc2)n[nH]1	Non-Toxic	Non-Toxic	Non-Toxic	Non-Toxic	
8.6 µL/min/1e6 cells		9.2 ×10⁻⁶ cm/s	16 nM	2.9	4.9 µL/min/1e6 cells	329 µM (≈ 148 µg/mL)	CCn1ncc(NC(=O)[C@@H]2CCCC[C@H]2C(=O)c2ccc(-c3cc(C)n[nH]3)cc2)c1C(N)=O	Toxic	Toxic	Toxic	Toxic	
14.4 µL/min/1e6 cells		0.15 ×10⁻⁶ cm/s		2.3	6.7 µL/min/1e6 cells	402 µM (≈ 175 µg/mL)	Cc1cc(-c2ccc(C(=O)[C@@H]3CCCC[C@H]3C(=O)Nc3c(C(N)=O)n[nH]c3C)cc2)[nH]n1					
	47 nM			2.1		224 µM (≈ 101 µg/mL)	Cc1cc(-c2ccc(C(=O)[C@@H]3CCCC[C@H]3C(=O)Nc3cnn(C)c3C(=O)NO)cc2)[nH]n1					
			22 nM				Cc1cc(-c2ccc(C(=O)[C@@H]3CCCC[C@H]3C(=O)Nc3cn(C)nc3C(N)=O)cc2)[nH]n1					
			96 nM				Cc1cc(-c2ccc(C(=O)[C@@H]3CCCC[C@H]3C(=O)Nc3c(C(N)=O)n[nH]c3C)cc2)n[nH]1					
			6.5 nM				Cc1cc(-c2ccc(C(=O)[C@@H]3CCCC[C@H]3C(=O)Nc3cnn(C)c3S(N)(=O)=O)cc2)n[nH]1					IC50 [12]: > 250000 nM; IC50 [13]: > 250000 nM; Activity [14]: inactive; Activity [15]: inactive
			2 nM				Cc1cc(-c2ccc(C(=O)[C@@H]3CCCC[C@H]3C(=O)Nc3cnn4c3C(=O)NCC4)cc2)n[nH]1					inhibition [16]: Active; fIC50 [17]: 0.1 nM; inhibition [18]: Dose-dependent effect; Cmin [19]: >15 nM; inhibition in vivo at 0.02 mg/kg [20]: 60%; IC50 [12]: > 250000 nM; %max [21]: >90%; fIC50 [22]: 1 nM; %max [23]: >90%; Activity [24]: Dose-dependent effect; IC50 [13]: > 250000 nM; Activity [25]: Dose-dependent effect; Activity [14]: inactive; Activity [26]: Dose-dependent effect; Activity [27]: Dose-dependent effect; inhibition (INH) [28]: 100%; Activity [15]: inactive; inhibition [29]: inactive
6.5 µL/min/1e6 cells		2.6 ×10⁻⁶ cm/s	13 nM	2.6	3 µL/min/1e6 cells	475 µM (≈ 206 µg/mL)	Cc1cc(-c2ccc(C(=O)[C@@H]3CCCC[C@H]3C(=O)Nc3cnn(C)c3C(N)=O)cc2)[nH]n1	Toxic	Toxic	Toxic	Toxic	
5.7 µL/min/1e6 cells	101 nM	1.4 ×10⁻⁶ cm/s	8 nM	2.6	< 1 µL/min/1e6 cells	399 µM (≈ 179 µg/mL)	Cc1cc(-c2ccc(C(=O)[C@@H]3CCCC[C@H]3C(=O)Nc3c(C)nn(C)c3C(N)=O)cc2)n[nH]1	Toxic	Toxic	Toxic	Toxic	
14 µL/min/1e6 cells					12.4 µL/min/1e6 cells	60 µM (≈ 26.1 µg/mL)	Cc1cc(-c2ccc(C(=O)[C@@H]3CCCC[C@H]3C(=O)Nc3cn(C)nc3C(N)=O)cc2)n[nH]1	Non-Toxic	Non-Toxic	Non-Toxic	Non-Toxic	
	241 nM		487 nM	2.1		496 µM (≈ 216 µg/mL)	Cc1cc(-c2ccc(C(=O)[C@@H]3CCCC[C@H]3C(=O)Nc3cnn(CC(N)=O)c3)cc2)[nH]n1					
	17 nM	0.21 ×10⁻⁶ cm/s	570 nM	0.2	3.2 µL/min/1e6 cells	599 µM (≈ 261 µg/mL)	Cc1cc(-c2ccc(C(=O)[C@@H]3CCCC[C@H]3C(=O)Nc3cnn(C)c3C(=O)O)cc2)[nH]n1					
